The list is not random: actives were taken first. Their share in the collection is about 1.1%.
TNAP act hiacc – activators of human TNAP at high phosphate acceptor concentration | AID 1136 | 200,000 tested, under 10 active | purified TNAP, CDP-star luminescence, 1 M DEA, 30 min; hits give high values; 0 = EDTA background, 1 = DMSO-only activity | P05186 | activation factor at 20 µM;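 active = activation factor at least 2 at 20 µM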
Target sequence (P05186 whole entry, looked up): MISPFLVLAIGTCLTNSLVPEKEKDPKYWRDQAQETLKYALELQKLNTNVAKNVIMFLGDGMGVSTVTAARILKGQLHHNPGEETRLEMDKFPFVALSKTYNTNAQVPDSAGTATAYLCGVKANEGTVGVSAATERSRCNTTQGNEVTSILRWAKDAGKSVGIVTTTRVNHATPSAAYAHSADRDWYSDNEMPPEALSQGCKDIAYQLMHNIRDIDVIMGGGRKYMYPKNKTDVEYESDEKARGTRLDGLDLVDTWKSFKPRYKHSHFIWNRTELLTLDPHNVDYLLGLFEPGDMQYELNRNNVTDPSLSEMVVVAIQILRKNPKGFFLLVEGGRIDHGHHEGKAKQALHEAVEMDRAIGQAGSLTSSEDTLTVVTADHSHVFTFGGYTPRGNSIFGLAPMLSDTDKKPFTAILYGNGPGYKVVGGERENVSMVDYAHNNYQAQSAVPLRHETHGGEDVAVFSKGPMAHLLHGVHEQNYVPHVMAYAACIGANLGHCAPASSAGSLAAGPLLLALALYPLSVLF
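system = human TNAP | amount = enzyme diluted 1/800 final | reagent = 100 µM CDP-star substrate | signal = luminescent substrate turnover signal | dosing = one dose, 20 µM | benchmarks = EDTA negative control, DMSO positive control | measure = activation factor | timing = 30 min reaction, room temperature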
S1P3 antagonist – antagonists of human S1P3 receptor; Q99500; 170,000 tested, 0.27% active; CHO S1P3 NFAT-BLA reporter, FRET fluorescence, antagonist mode; inhibition, % at 4.98 µM;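 active = inhibition above the plate cutoff, the mean inhibition of test wells on that plate plus 3 SD, cut at about 28% in these data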;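 also: cells challenged with S1P at its EC80 of 0.8 µM; blue over green emission ratio from cleaved BLA substrate after 4 h stimulation; 0% = S1P-stimulated wells and 100% = unstimulated DMSO-only wells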
S1P4 antagonist – blocks the human S1P4 receptor. O95977. S1P4-expressing cells, antagonist mode, reporter read-out. inhibition, % at 4.98 µM. 220,000 tested, 0.26% active; in the data active = inhibition above about 29%;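 also: 0% = wells stimulated with agonist and 100% = vehicle wells without agonist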
TNAP inh no acc – TNAP (human) inhibition, acceptor-free conditions. P05186. inhibition, % at 20 µM. 200,000 tested, 0.26% active. purified TNAP, CDP-star luminescence, 30 min;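 active = tissue-nonspecific alkaline phosphatase inhibition above about 50% at 20 µM in the single-dose screen, limit read from the data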;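 also: 0% = DMSO negative control and 100% = EDTA positive control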
TNAP inh hi DEA – inhibitors of human TNAP at high phosphate acceptor concentration; purified TNAP, CDP-star luminescence, 1 M DEA; inhibition, % at 20 µM; 200,000 tested, 0.03% active; AID 1135;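 active = over 50% inhibition of tissue-nonspecific alkaline phosphatase at 20 µM in the single-dose screen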;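 also: plate controls were DMSO wells for no effect and EDTA-quenched wells as full inhibition for full effect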
S1P4 ag – agonists of human S1P4 receptor; O95977; S1P4-expressing cell line, agonist reporter assay; activation, % at 4.98 µM; 220,000 tested, 0.35% active; in the data active = activation above about 11%;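 also: 0% = DMSO vehicle and 100% = reference agonist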
S1P4 agonist cf – confirmation of human S1P4 receptor agonists. shares compounds with S1P4 ag. S1P4 agonist cell-based reporter assay. activation, % at 4.98 µM. 740 tested, 7% active; in the data active = activation above about 12%;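 also: 0% = vehicle and 100% = full reference agonist response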
S1P1 agonist – human S1P1 agonism as S1P4 agonist counter-screen; shares compounds with S1P4 ag; S1P1 agonist cell-based assay, activation; activation, % at 4.98 µM; 740 tested, 4% active; AID 1563; in the data active = activation above about 21%;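 also: 0% = vehicle wells and 100% = reference agonist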
An asterisk follows results filed as active; x = not tested or not shown.

SMILES	TNAP act hiacc	S1P3 antagonist	S1P4 antagonist	TNAP inh no acc	TNAP inh hi DEA	S1P4 ag	S1P4 agonist cf	S1P1 agonist
CCOC(=O)c1nnn(-c2nonc2N)c1CSc1nnc(N)s1	1	-10	1	-10	-2	-1	x	x
O=C(Nc1ccc2c(c1)S(=O)(=O)N=C1CCCCCN12)c1ccccc1Cl	1	6	-8	-10	-4	1	x	x
O=C1N(Cc2cccc(Cl)c2)C[C@@H]2C[C@@H](c3ccc4nonc4c3)N3CCC[C@@]123	1	3	14	-6	-3	0	x	x
COc1cc(CNCCc2ccc(S(N)(=O)=O)cc2)ccc1OCc1ccc(Cl)cc1	1	x	-5	2	-3	2	x	x
O=C(O)c1ccc(N/N=C/c2ccc(-c3ccc(Cl)cc3Cl)o2)cc1	x	2	-10	x	x	16*	7	26*
COc1ccc(/C=N\NC(=O)c2ccc(=O)[nH]n2)cc1O	0.9	2	2	-10	6	0	x	x
Cc1ccc(NCC(=O)N/N=C/c2cc(O)ccc2[N+](=O)[O-])cc1	0.9	8	-1	4	6	4	x	x
COc1ccc2[nH]c3c(=O)n4c(nc3c2c1)SCCC4	1	-23	4	-12	-1	36*	-2	-4
CCn1cc(C(=O)NCc2ccc3c(c2)OCO3)c(=O)c2cc(F)c(N3CCN(C(=O)c4ccco4)CC3)cc21	1	x	-24	0	-2	-1	x	x
O=C(CSC(=S)N1CCSCC1)c1ccccc1	1	0	8	-16	-3	53*	-2	1
CCOC(=O)C(Cc1ccccc1)c1ccnc2ncnn12 (configuration not stated)	1	-9	0	-12	-3	0	x	x
COc1ccc2cc(/C=N/NC(=O)c3ccc(CN(c4cccc(Cl)c4Cl)S(C)(=O)=O)cc3)c(Cl)nc2c1	1	4	16	-6	-2	43*	-2	-5
CCCN(CCC)C(=O)CC(c1ccccc1)c1cc(C)ccc1O (configuration not stated)	1.1	x	-8	-7	-6	51*	-2	2
O=C(CSCc1ccccc1Cl)NCCSc1ccccn1	1	-9	5	-9	-4	1	x	x
COc1ccc(-c2cc(C(=O)OCC(=O)NC(C)C)c3ccccc3n2)cc1	1	-7	-9	2	1	-1	x	x
COc1cccc(C(=O)NNC(=O)Cc2cccs2)c1	1	-3	-9	-11	-4	24*	-1	3
CCOC(=O)N1CCN(Cc2nc(-c3ccc(Cl)cc3)no2)CC1	1	x	-4	1	-4	37*	-2	-3
Cc1ccc(NC(=O)Cn2cnc3ccccc32)cc1C	1	-7	0	-12	-4	58*	-2	3
O=c1cc(-c2ccc([N+](=O)[O-])cc2)c2ccc(O)cc2o1	1	-1	-7	1	3	12*	1	8
Cc1c(CCOC(=O)CC23CC4CC(CC(C4)C2)C3)sc[n+]1Cc1ccccc1	0.6	x	-14	-2	36	-1	x	x
O=C(CN1c2ccccc2Sc2ccccc21)NNC(=S)Nc1ccc(Cl)cc1Cl	1	x	-7	-6	-3	-1	x	x
C=CCn1c(=N)c(C(=O)NCCCOC)cc2c(=O)n3ccccc3nc21	1	-3	-13	-9	-3	11*	8	9
COc1cc(C(=O)NCc2nnc(SCC(=O)N3CCCc4ccccc43)o2)cc(OC)c1OC	1	22	-13	13	0	1	x	x
Cn1cccc1C(=O)NC(=O)COC(=O)CNC(=O)c1ccc(Cl)cc1Cl	1	-5	-6	-15	0	2	x	x
COc1ccc(C)cc1NC(=O)c1ccc2c(SCC(=O)O)c3c(nc2c1)CCCC3	x	-20	-12	x	x	45*	-2	-3

Screens deposited in PubChem by several laboratories.
